Calls of active or inactive are those of the source. The rule behind the calls is not given here.
Legend:
[1] = Antioxidant activity in 2',7'-dichlorodihydrofluorescein diacetate-treated hTERT-HME1 cells assessed as reduction of H2O2 production at 100 uM during after 24 hrs by FACS analysis; format: functional, Homo sapiens; set-up: scale not given: the % may be the effect or the level left
How it was run: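 Mammary cells seeded at 0.75 ×10⁶ per 100-mm dish. Exposed to test agent or Trolox at […] (unit as printed) for 4, 8, 12, 24 and 48 h. Loaded with H₂DCFDA 15 min at 37 °C. Detached plus adherent cells resuspended in PBS; DCF read in FL1 on a FACScan. Output is the ratio of treated to DMSO-control fluorescence, mean ± SD, n = 3.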

[2] = Antioxidant activity assessed as Fe2+ formation per nmol of compound by FRAP assay; format: functional
How it was run: (§1)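 FRAP method: working reagent of acetate buffer, TPTZ solution and FeCl₃·6H₂O solution (25:2.5:2.5 by volume), warmed 30 min at 37 °C before addition. Absorbance read after 30 min at 30 s intervals. Trolox as reference antioxidant. Output is the antioxidant ratio, nmol Fe²⁺ per nmol compound, mean ± SD, n = 3.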

[3] = Antioxidant activity assessed as Fe2+ formation per nmol of compound by FRAP assay relative to trolox; format: functional; how it was run: as §1
[4] = tested on: MCF7; assay: Cytotoxicity against human MCF7 cells after 48 hrs by MTT assay; format: functional, cell-based; details: MCF7, 48 h
How it was run: (§2)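 Cells seeded at 1 ×10⁴ per well and allowed 24 h, then exposed 48 or 72 h. Medium replaced with fresh medium containing MTT at 0.5 mg/ml final, 3 h at 37 °C. MCF7 in phenol red-free RPMI-1640 with 10% FBS; hTERT-HME1 in RPMI-1640/mammary epithelial growth medium 90:10. IC₂₀ and IC₅₀ are means of 8 assays ± SD.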

[5] = Cytotoxicity against hTERT-HME1 cells after 72 hrs by MTT assay; format: cell-based, Homo sapiens; details: for IC50: Homo sapiens, HME1, 72 h; for IC20 at 72 h: human, hTERT-HME1 cells; how it was run: as §2
[6] = tested on: MCF7; assay: Cytotoxicity against human MCF7 cells after 72 hrs by MTT assay; format: functional, cell-based; details: MCF7, 72 h; how it was run: as §2
[7] = Cytotoxicity against hTERT-HME1 cells after 48 hrs by MTT assay; format: cell-based, Homo sapiens; details: for IC50: Homo sapiens, HME1, 48 h; for IC20 at 48 h: human, hTERT-HME1 cells; how it was run: as §2

SMILES | Activity [1] | Activity [2] | Ratio [3] | IC20 [4] | IC50 [4] | IC50 [5] | IC20 at 72 h [5] | IC20 [6] | IC50 [6] | IC50 [7] | IC20 at 48 h [7]
Cc1c(C)c2c(c(C)c1O)CCC(C)(C(=O)O)O2 (stereo not given) [TROLOX] | 20% |  |  |  |  |  |  |  |  |  | 
O=C(c1ccc(O)c(O)c1)c1ccc2sc(=O)[nH]c2c1 |  | 6.1 nmol | 2 | 12.1 µM | 43.6 µM | 116 µM | 33.8 µM | 8.3 µM | 28.1 µM | 155 µM | 43.5 µM
O=C(c1ccc(O)cc1)c1ccc2sc(=O)[nH]c2c1 |  | inactive |  | 44.5 µM | 121 µM | 111 µM | 78.4 µM | 37.8 µM | 95.9 µM | 109 µM | 73.1 µM

Reference: ChEMBL document CHEMBL1158346, “Synthesis and antioxidant potential of novel synthetic benzophenone analogues” (Eur J Med Chem, 2009)
